Experimental data of several laboratories.
Protocols differ between the studies behind these lines.
Target: NUAK family SNF1-like kinase 1 (NUAK1, Homo sapiens, UniProt O60285)
Sequence (O60285 1-661, as in one of the studies): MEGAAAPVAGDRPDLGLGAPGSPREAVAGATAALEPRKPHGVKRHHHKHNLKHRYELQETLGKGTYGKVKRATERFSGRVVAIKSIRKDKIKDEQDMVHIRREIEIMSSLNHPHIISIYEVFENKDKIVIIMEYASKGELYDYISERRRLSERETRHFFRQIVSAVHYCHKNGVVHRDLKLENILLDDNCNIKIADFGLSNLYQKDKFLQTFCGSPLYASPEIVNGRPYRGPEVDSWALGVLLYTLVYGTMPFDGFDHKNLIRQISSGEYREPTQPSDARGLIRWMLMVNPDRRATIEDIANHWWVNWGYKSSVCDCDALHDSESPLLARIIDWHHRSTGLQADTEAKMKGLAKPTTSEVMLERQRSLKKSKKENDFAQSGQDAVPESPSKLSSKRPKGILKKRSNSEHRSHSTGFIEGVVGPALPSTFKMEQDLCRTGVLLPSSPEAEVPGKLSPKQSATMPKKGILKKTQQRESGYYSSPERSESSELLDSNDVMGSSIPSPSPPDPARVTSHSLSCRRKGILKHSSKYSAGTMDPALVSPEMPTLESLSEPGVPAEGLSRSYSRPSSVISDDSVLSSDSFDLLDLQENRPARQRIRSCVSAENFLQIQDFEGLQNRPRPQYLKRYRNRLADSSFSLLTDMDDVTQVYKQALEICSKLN

Compound	assay	setting	remaining binding [%]
O=C(NC[C@@H]1[C@H]2CN(C(=O)OCc3cc(C(F)(F)F)cc(C(F)(F)F)c3)C[C@@H]12)c1ccc2[nH]nnc2c1	cell-free assay, competition with immobilised ligand	1 µM	87
O=C(c1ccc(Nc2ncc(Cl)c(-c3cc4ccccc4s3)n2)cc1)N1CCC(N2CCCC2)CC1	binding, competition with immobilised ligand	1 µM	2.6
CCC(=N\O)/C(C)=C/c1ccc(F)cc1	cell-free assay, competition with immobilised ligand	1 µM	100
O=C(NCC1CCOCC1)c1n[nH]cc1NC(=O)c1c(F)cccc1F	binding, competition with immobilised ligand	1 µM	100
CCN1CCN(Cc2ccc(C(=O)Nc3ccc(C)c(Oc4ccc5c(c4)CC(=O)N5)c3)cc2C(F)(F)F)CC1	binding, competition with immobilised ligand	1 µM	100
CNC(=O)[C@@H]1CC[C@@H](n2c(-c3ccc4cnccc4c3)nc3ccc(C(=O)NCc4cccc(C(N)=O)c4)cc32)C1	binding, competition with immobilised ligand	1 µM	84
CN(CCCC(F)(F)F)c1nccc(-c2cnn3ncccc23)n1	binding	1 µM	100
O=C(NCCCN1CCOCC1)c1ccc(Nc2nccc(-c3cc4ccccc4s3)n2)cc1	binding, competition with immobilised ligand	1 µM	13
C[C@@H]1CCN(c2nccc(-c3cnn4ncccc34)n2)C1	binding	1 µM	93
CN(C)C(=O)Cn1cc(-c2nc([C@@](C)(c3ccc(-c4cnc(N)nc4)cc3)C3CC3)no2)cn1	cell-free assay, competition with immobilised ligand	1 µM	100
Nc1ncc2c(n1)-c1c([nH]c3ccc(C#CC4CC4)cc13)CCCC2	binding, competition with immobilised ligand	1 µM	100
Cc1cnc(Nc2ccc(C(=O)N3CCC(N4CCCC4)CC3)cc2)nc1-c1cc2ccccc2s1	binding, competition with immobilised ligand	1 µM	2.7
N[C@@H]1CCN(c2nccc(-c3cnn4ncccc34)n2)C1	binding	1 µM	44
COc1ncc2cc3ccccc3nc2c1C#N	cell-free assay, competition with immobilised ligand	5 µM	87
Cn1cc(Cl)c2c(Oc3c(F)cc(Nc4cc(Cl)nc(N)n4)cc3F)ccnc21	cell-free assay, competition with immobilised ligand	0.1 µM	96
CN(C)c1nccc(-c2cnn3ncccc23)n1	binding	1 µM	97
COc1cnc(Nc2cccc(S(N)(=O)=O)c2)nc1N1CCN(c2ccccc2)CC1	binding, competition with immobilised ligand	1 µM	82
NS(=O)(=O)c1cc(NC(=O)Cc2ccccc2)ccc1Oc1cccc(Cl)c1	cell-free assay, competition with immobilised ligand	1 µM	100
CN(C)c1nccc(-c2cnc3ncccn23)n1	binding	1 µM	98
